Reference: ChEMBL document CHEMBL1641591, “Inhibition of monoamine oxidase by selected C5- and C6-substituted isatin analogues” (Bioorg Med Chem, 2011)

Legend:
[1] = target: T1, Amine oxidase [flavin-containing] B (Homo sapiens, UniProt P27338); assay: Inhibition of human recombinant MAOB expressed in insect cells by fluorescence assay; assay type: cell-based
T1 sequence (P27338 whole entry): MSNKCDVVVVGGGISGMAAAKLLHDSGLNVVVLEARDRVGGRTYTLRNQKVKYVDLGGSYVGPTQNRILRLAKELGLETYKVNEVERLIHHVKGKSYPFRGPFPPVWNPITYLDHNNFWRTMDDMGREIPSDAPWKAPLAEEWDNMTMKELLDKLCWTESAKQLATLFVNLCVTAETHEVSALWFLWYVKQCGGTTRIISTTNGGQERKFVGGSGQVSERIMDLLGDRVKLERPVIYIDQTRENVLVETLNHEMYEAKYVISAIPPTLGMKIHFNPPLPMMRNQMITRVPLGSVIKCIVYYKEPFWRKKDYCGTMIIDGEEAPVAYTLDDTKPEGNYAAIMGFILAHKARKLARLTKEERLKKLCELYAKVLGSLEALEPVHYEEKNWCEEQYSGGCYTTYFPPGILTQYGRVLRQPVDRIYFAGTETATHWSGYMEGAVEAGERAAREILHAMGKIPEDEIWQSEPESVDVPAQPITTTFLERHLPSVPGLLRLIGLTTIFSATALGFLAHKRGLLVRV

Homo sapiens = species: Homo sapiens; assay: Selectivity ratio of Ki for human recombinant MAOA to Ki for human recombinant MAOB
Outline: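 Ki values were obtained from duplicate kynuramine-oxidation IC50 data for insect-cell recombinant human MAO-A and MAO-B by the Cheng–Prusoff equation. […] The ratio is Ki(MAO-A)/Ki(MAO-B).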

[2] = target: T2, Amine oxidase [flavin-containing] A (Homo sapiens, UniProt P21397); assay: Inhibition of human recombinant MAOA expressed in insect cells by fluorescence assay
T2 sequence (P21397 whole entry): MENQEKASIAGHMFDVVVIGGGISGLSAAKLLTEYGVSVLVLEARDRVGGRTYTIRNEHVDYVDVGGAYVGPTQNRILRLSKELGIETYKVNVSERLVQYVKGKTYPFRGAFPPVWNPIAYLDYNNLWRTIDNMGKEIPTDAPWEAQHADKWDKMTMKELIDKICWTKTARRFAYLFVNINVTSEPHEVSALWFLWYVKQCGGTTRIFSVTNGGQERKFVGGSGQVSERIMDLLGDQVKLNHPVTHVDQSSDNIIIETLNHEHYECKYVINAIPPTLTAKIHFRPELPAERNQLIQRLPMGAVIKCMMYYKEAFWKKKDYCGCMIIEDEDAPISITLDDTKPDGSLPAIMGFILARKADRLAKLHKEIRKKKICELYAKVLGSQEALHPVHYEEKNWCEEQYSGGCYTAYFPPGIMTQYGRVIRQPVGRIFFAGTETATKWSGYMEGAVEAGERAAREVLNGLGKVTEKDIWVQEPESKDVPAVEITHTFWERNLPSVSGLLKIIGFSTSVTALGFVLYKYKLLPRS
Outline: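 Insect-cell microsomal recombinant human MAO-A (0.0075 mg/mL) in 100 mM potassium phosphate, pH 7.4, made isotonic with KCl, with 45 µM kynuramine. Incubated 20 min at 37 °C and stopped with NaOH. 4-Hydroxyquinoline was read by fluorescence (ex 310/em 400 nm) against a calibration curve.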

[3] = target: T2, Amine oxidase [flavin-containing] A; assay: Inhibition of human recombinant MAOA expressed in insect cells at 100 uM by fluorescence assay
[4] = target: T2, Amine oxidase [flavin-containing] A; assay: Competitive inhibition of human recombinant MAOA expressed in insect cells at 2.5 to 10 uM by Lineweaver-Burk plot analysis
[5] = target: T1, Amine oxidase [flavin-containing] B; assay: Inhibition of human recombinant MAOB expressed in insect cells at 2.8 uM by fluorescence assay; details: TDE = time-dependent effect
[6] = target: T2, Amine oxidase [flavin-containing] A; assay: Inhibition of human recombinant MAOA expressed in insect cells at 9.76 uM by fluorescence assay; details: TDE = time-dependent effect
Outline: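 Reversibility test: recombinant human MAO-A (0.03 mg/mL) was preincubated 0, 15, 30 or 60 min at 37 °C with 9.76 µM inhibitor in isotonic pH 7.4 phosphate buffer. […] Residual rate was measured by 4-hydroxyquinoline fluorescence, in triplicate, mean ± SD.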

[7] = target: T1, Amine oxidase [flavin-containing] B; assay: Competitive inhibition of human recombinant MAOB expressed in insect cells at 0.125 to 0.5 uM by Lineweaver-Burk plot analysis
Outline: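 Recombinant human MAO-B from insect cells (0.015 mg/mL) was run with 15–90 µM kynuramine, without inhibitor and with 0.125, 0.25 or 0.5 µM inhibitor. The assay was otherwise the standard fluorescence procedure. Lineweaver–Burk plots were fitted by linear regression.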

[8] = target: T1, Amine oxidase [flavin-containing] B; assay: Inhibition of human recombinant MAOB expressed in insect cells at 100 uM by fluorescence assay

Compound | IC50 [1] [µM] | Ki [1] [µM] | Ratio Ki (Homo sapiens) | IC50 [2] [µM] | Ki [2] [µM] | inhibition (INH) [3] | inhibition (INH) [4] | inhibition (INH) [5] | inhibition (INH) [6] | inhibition (INH) [7] | inhibition (INH) [8]
Nc1cccc(/C=C/c2ccccc2)c1 | 5.74 | 2.47 | 3.24 | 30.4 | 8.01 | – | – | – | – | – | –
Nc1ccc(CCc2ccccc2)cc1 | – | – | – | 131 | 34.5 | – | – | – | – | – | –
Nc1cccc(OCc2ccccc2)c1 [3-(BENZYLOXY)ANILINE] | 23.4 | 10.1 | 12.2 | 466 | 123 | – | – | – | – | – | –
Nc1ccc(Oc2ccc(Cl)cc2)cc1 | 16.8 | 7.24 | 1.07 | 29.3 | 7.72 | – | – | – | – | – | –
Nc1cccc(CCc2ccccc2)c1 | – | – | – | 355 | 93.5 | – | – | – | – | – | –
Nc1ccc(OCc2ccccc2)cc1 [4-BENZYLOXYANILINE] | 12.8 | 5.51 | 9.13 | 191 | 50.3 | – | – | – | – | – | –
Nc1ccc(/C=C/c2ccccc2)cc1 [(E)-4-STYRYLANILINE] | 6.34 | 2.73 | 2.44 | 25.3 | 6.67 | – | – | – | – | – | –
Cl.Nc1ccc(CCCCc2ccccc2)cc1 | 5.55 | 2.39 | – | – | – | Not Active | – | – | – | – | –
Nc1cccc(-c2ccccc2)c1 | – | – | – | 68.6 | 18.1 | – | – | – | – | – | Not Active
Nc1ccc(-c2ccccc2)cc1 [BIPHENYL-4-AMINE] | – | – | – | – | – | Not Active | – | – | – | – | Not Active

Further lines, with some results ahead:

IC50 [1] [µM] | Ki [1] [µM] | Ratio Ki (Homo sapiens) | IC50 [2] [µM] | Ki [2] [µM] | inhibition (INH) [3] | inhibition (INH) [4] | inhibition (INH) [5] | inhibition (INH) [6] | inhibition (INH) [7] | Compound | inhibition (INH) [8]
– | – | – | 2.72 | 0.717 | – | – | – | – | – | O=C1Nc2cc(/C=C/c3ccccc3)ccc2C1=O [(E)-6-STYRYLISATIN] | –
0.138 | 0.059 | 321 | 72.4 | 19.1 | – | – | – | – | – | O=C1Nc2cc(OCc3ccccc3)ccc2C1=O | –
0.066 | 0.028 | 113 | 12.2 | 3.21 | – | – | – | – | – | O=C1Nc2ccc(Oc3ccc(Cl)cc3)cc2C1=O | –
– | – | – | – | – | Not Active | – | – | – | – | Nc1cccc(Oc2ccccc2)c1 [3-PHENOXYANILINE] | –
1.54 | 0.663 | 3.75 | 9.44 | 2.49 | – | – | – | – | – | O=C1Nc2ccc(Oc3ccccc3)cc2C1=O | –
9.93 | 4.28 | 0.427 | 6.93 | 1.83 | – | – | – | – | – | O=C1Nc2cc(CCc3ccccc3)ccc2C1=O | –
1.4 | 0.603 | 2.13 | 4.88 | 1.29 | – | Active | tde | tde | Active | O=C1Nc2ccc(CCc3ccccc3)cc2C1=O | –
9.91 | 4.27 | 3.84 | 62.2 | 16.4 | – | – | – | – | – | O=C1Nc2cc(Oc3ccccc3)ccc2C1=O | –
0.009 | 0.004 | 15.8 | 0.233 | 0.061 | – | – | – | – | – | O=C1Nc2ccc(/C=C/c3ccccc3)cc2C1=O | –
0.103 | 0.044 | 27.4 | 4.62 | 1.22 | – | – | – | – | – | O=C1Nc2ccc(OCc3ccccc3)cc2C1=O | –
8.52 | 3.67 | 0.333 | 4.64 | 1.22 | – | – | – | – | – | O=C1Nc2cc(-c3ccccc3)ccc2C1=O | –
1.19 | 0.513 | 0.289 | 0.562 | 0.148 | – | – | – | – | – | O=C1Nc2ccc(-c3ccccc3)cc2C1=O | –
0.00066 | 0.00028 | 2030 | 2.19 | 0.577 | – | – | – | – | – | O=C1Nc2ccc(CCCCc3ccccc3)cc2C1=O | –
303 | 131 | 0.185 | 91.4 | 24.1 | – | – | – | – | – | Nc1ccc(Oc2ccccc2)cc1 [4-PHENOXYANILINE] | –
